Source: article PMC7274130 (Biochimica et Biophysica Acta. Proteins and Proteomics, 2020)
Each block holds one substance with its values, some of them ahead of it.

How the values were obtained:
[1] = Degradation of [3H]-THF-γ2 on incubation with human whole blood; format: in vitro ADME; conditions: 37 °C, radio-TLC, mean ± SD, n = 3
How it was run: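 Heparinized whole blood from three healthy male donors. 1 ml was pre-warmed 5 min at 37 °C, then spiked with [3H]-THF (Pro- or C-terminal Leu-labelled; final 93 nmol ml−1) and shaken at 37 °C, sampled 0–60 min. Stopped with ice-cold water/acetonitrile; supernatants were dichloromethane-extracted. The aqueous phase went to silica radio-TLC with 1 cm scintillation counting, and fragments were assigned by synthetic-peptide Rf. Mean ± […], n = 3.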

[2] = Degradation of [3H]-THF-γ2 on incubation with rat whole blood; format: in vitro ADME; conditions: 37 °C, radio-TLC, mean ± SD, n = 3
[3] = Degradation of [3H]-THF-γ2 on incubation with mouse whole blood; format: in vitro ADME; conditions: 37 °C, radio-TLC; for amount of minor degradation product, % of total: over the 60 min incubation with [3H]-THF
[4] = cited from earlier work
[5] = 60 min incubation with [3H]-THF

Substance: H-Gly-Pro-Lys-Phe-Leu-OH [4–8]
- amount of minor degradation product, % of total [3]: < 10 % of total

Substance: H-LEDGPKFL-OH [THF-γ2]
- half-life of THF in human plasma [4]: about 12 min

More lines, now with the values ahead:

- concentration of degradation product, % of the total peptides present [1, 5]: 30.36% ± 7.84
- concentration of degradation product, % of the total peptides present ([2]; 20 min incubation with [3H]-THF): 27.80% ± 3.32
Substance: H-DGPKFL-OH [3–8]

- concentration of degradation product, % of the total peptides present ([3]; 60 min incubation with [3H]-THF, mean ± SD, n = 3): 36.52% ± 2.69
- concentration of degradation product, % of the total peptides present ([1]; 5 min incubation with [3H]-THF): 2.16% ± 0.96
- concentration of degradation product, % of the total peptides present ([2]; 5 min incubation with [3H]-THF): 4.72% ± 1.05
- concentration of degradation product, % of the total peptides present [2, 5]: 54.90% ± 0.87
Substance: H-Glu-Asp-Gly-Pro-Lys-OH [2–6]

- amount of minor degradation product, % of total [3]: < 10 % of total
Substance: H-LEDGPK-OH [1–6]
